The values below come from ChEMBL document CHEMBL1123436, “Comparative toxicities and analgesic activities of three monomethylated analogues of acetaminophen” (J Med Chem, 1986).

Assay [1] has as its system Mus musculus. The assay is described as follows: Hepatotoxicity in Swiss-Webster Mice Caused by compound at 1000 mg/kg (i.p.) (pipernonyl butoxide pretreated animals)dose. Details: dose 1000 mg/kg. The format is functional, organism-based. In short, it runs like this: (§1)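 Male Swiss-Webster mice (20 g), groups of 10. Piperonyl butoxide (neat, single 1360 mg/kg ip dose) was given 30 min before drug, then drug ip in saline. At 24 h: survivors counted, plasma ALT measured, and H&E liver sections scored for necrosis in survivors. Values are means ± SE.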

The subject of assay [2] is Mus musculus. The assay can be described thus: (§2) Hepatotoxicity in Swiss-Webster Mice Caused by compound at 750 mg/kg (i.p.) dose. The conditions noted are these: route intraperitoneal. Format: functional. An outline of the steps: (§3)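 Male Swiss-Webster mice (20 g), groups of 10, were given a single ip dose of drug in saline with no pretreatment. Survivors were decapitated at 24 h and counted. Plasma ALT was measured, and liver sections (formalin-fixed, paraffin, H&E) were scored for necrosis severity in survivors. Values are means ± SE.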

The subject of assay [3] is Mus musculus. The assay can be described thus: (§4) Hepatotoxicity in Swiss-Webster Mice Caused by compound at 400 mg/kg (i.p.) dose. Format: functional. The note with it: route intraperitoneal. In short, it runs like this: as §3
Assay [4] deals with Mus musculus. The assay is described as follows: Hepatotoxicity in Swiss-Webster Mice Caused by compound at 400 mg/kg (i.p.) dose; 9/10. The format is functional. The conditions noted are these: route intraperitoneal. An outline of the steps: as §3
For assay [5], the system named is Mus musculus. The assay is described as follows: (§5) Hepatotoxicity in Swiss-Webster Mice Caused by compound at 400 mg/kg (i.p.) (cobaltous chloride pretreated animals)dose. Format: functional, organism-based. Also on record: dose 400 mg/kg. An outline of the steps: (§6)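 Male Swiss-Webster mice (20 g), groups of 10. Cobaltous chloride (30 mg/kg ip) was given 48, 36, 24 and 12 h before drug, then drug ip in saline. At 24 h: survivors counted, plasma ALT measured, and H&E liver sections scored for necrosis in survivors. Values are means ± SE.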

For assay [6], the system named is Mus musculus. The assay is described as follows: Hepatotoxicity in Swiss-Webster Mice Caused by compound at 400 mg/kg (i.p.) (pipernonyl butoxide pretreated animals)dose. Format: functional. The conditions noted are these: route intraperitoneal. In short, it runs like this:
as §1

In assay [7] the test system is Mus musculus. The assay can be described thus: Hepatotoxicity in Swiss-Webster Mice Caused by compound at 400 mg/kg (i.p.) (pipernonyl butoxide pretreated animals)dose; 9/10. The note with it: route intraperitoneal. Format: functional. An outline of the steps: as §1
Assay [8] is described as follows: as §5. Format: functional, Mus musculus. The note with it: route intraperitoneal. In short, it runs like this: as §6
Assay [9] concerns Mus musculus. Described as §4. Format: functional, organism-based. Also on record: dose 400 mg/kg. In short, it runs like this: as §3
Assay [10] has as its system Mus musculus. The assay is described as §2. The format is functional, organism-based. Also on record: dose 750 mg/kg. An outline of the steps: as §3
Assay [11] has as its system Mus musculus. The assay can be described thus: Hepatotoxicity in Swiss-Webster Mice Caused by compound at 750 mg/kg (i.p.) dose; 4/10. The format is functional. The note with it: route intraperitoneal. An outline of the steps: as §3
Assay [12] relates to Mus musculus. The assay can be described thus: (§7) Hepatotoxicity in Swiss-Webster Mice Caused by compound at 400 mg/kg (i.p.) (phenobarbital pretreated animals)dose. Also on record: dose 400 mg/kg. Format: functional, organism-based. In short, it runs like this:
(§8)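 Male Swiss-Webster mice (20 g), groups of 10. Sodium phenobarbital (80 mg/kg ip) was given 72, 60, 48 and 24 h before drug, then drug ip in saline. At 24 h: survivors counted, plasma ALT measured, and H&E liver sections scored for necrosis in survivors. Values are means ± SE.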

A short description of assay [13]: Hepatotoxicity in Swiss-Webster Mice Caused by compound at 400 mg/kg (i.p.) (phenobarbital pretreated animals)dose; 4/10. The format is functional, Mus musculus. The conditions noted are these: route intraperitoneal. In short, it runs like this:
as §8

A short description of assay [14]: as §7. The note with it: route intraperitoneal. Format: functional, Mus musculus. In short, it runs like this: as §8
The species entered for assay [15] is Mus musculus. The assay can be described thus: Analgesic activity determined in mice using the Bradykinin-induced Writhing test. The format is functional. In short, it runs like this: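 Male CD1 mice (15–20 g), test drug given orally 15 min before bradykinin ip (4 μg in 0.2 mL sterile water), then a second bradykinin injection (0.2 μg/0.1 mL) 15 min later. Writhing was scored over the next 10 min, with control groups of 10 mice. ED50 was derived by log-probit analysis from at least five doses, with 95% limits.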
For orientation: Writhing tests count abdominal constrictions after an irritant is injected.

The nature of assay [16]: Hepatotoxicity in Swiss-Webster Mice Caused by compound at 400 mg/kg (i.p.) (cobaltous chloride pretreated animals)dose; 8/10. The format is functional, Mus musculus. The conditions noted are these: route intraperitoneal. An outline of the steps: as §6

Structures are written as SMILES.

As for `CC(=O)Nc1ccc(O)c(C)c1`, the Plasma ALT at 24 h turned out to be 83 mU ml-1 in assay [1]; 345 mU ml-1 in [5]; 1080 mU ml-1 in assay [9]; 3250 mU ml-1 in [10]; 5130 mU ml-1 in assay [12]. Moreover, the “Hepatic necrosis in survivors” value is recorded as 2.75 in assay [2]; 1 in assay [3]; 0 in [6]; 0.56 in [8]; 3.5 in assay [14]. Moreover, the “Survivors at 24 h” value is 9 in assay [4]; 9 in assay [7]; 4 in assay [11]; 4 in assay [13]; 8 in [16]. Also, the ED50 (as a rule, the midpoint of the dose-response relation) in assay [15] worked out at 94.6 mg/kg.
